In test [1] the test system is N2a. The experiment in a line: Protection against tunicamycin-induced ER-stress-dependent mouse Neuro2a cell death assessed as cell viability after 24 hrs by MTT assay. It counts as functional, cell-based. Summed up: (§1)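 Neuro2a cells in D-MEM with 10% FBS, seeded at 2000 cells/well and grown 24 h. Pretreated 6 h with graded compound levels in serum-free D-MEM, then stressor added to final 0.5 μg/mL tunicamycin or 10 nM thapsigargin for 24 h. MTT 0.25 mg/mL for 2 h, stopped with SDS/DMF, A570. Viability as percent of untreated cells; TG mean ± SE, n = 10−12; Tukey–Kramer tests.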
(Tetrazolium assays rely on reduction of a dye to a coloured formazan, in cell work by metabolically active cells.)

Test [2] deals with N2a. The test can be described thus: Protection against thapsigargin-induced ER-stress-dependent mouse Neuro2a cell death assessed as cell viability at > 50 uM after 24 hrs by MTT assay. It is filed as functional, cell-based. Summed up: as §1

The source made the active and inactive calls. The calls are words filed in the database; no cut-off is given here.

On to `C[C@@H](O)[C@H]1COC(=O)[C@@H]1C`, for which the outcome in the test with N2a [1] was inactive. Further, the outcome in the test on N2a [2] was Active.

On to `CC1=C(CO)C(C)(O)OC1=O` (stereo unspecified), for which the outcome with N2a [1] was inactive. The outcome in the test with N2a [2] was Active.

Turning to `OCC[C@H](O)CCc1ccccc1`, the result in the test with N2a [1] was inactive. The outcome with N2a [2] was Active.

Consider `CC1=C(C)C(C)(O)OC1=O` (stereo unspecified), for which the outcome with N2a [1] was inactive. Besides, the result in the test with N2a [2] was Active.

For the molecule `CC1=C(C(C)O)C(O)OC1=O` (stereo unspecified), the outcome with N2a [1] was inactive. Moreover, in the test on N2a [2], the outcome was Active.

As for `OCC[C@H](O)[C@H](O)Cc1ccccc1`, the result with N2a [1] was inactive. Also, in the test with N2a [2], the result was Active.

As to `CC(=O)[C@@H]1COC(=O)[C@H]1C`, the outcome in the test with N2a [1] was inactive. In addition, in the test on N2a [2], the outcome was Active.

Regarding `CC(=O)[C@@H]1COC(=O)[C@@H]1C`, the outcome with N2a [1] and in the test with N2a [2] was inactive.

Values taken from ChEMBL document CHEMBL3352156, “Endoplasmic reticulum stress suppressive compounds from the edible mushroom Mycoleptodonoides aitchisonii” (J Nat Prod, 2014).
